Experimental data taken from ChEMBL document CHEMBL4725346, “Syntheses and Evaluation of New Bisacridine Derivatives for Dual Binding of G-Quadruplex and i-Motif in Regulating Oncogene c-myc Expression” (J Med Chem, 2020).
Active and inactive are the calls of the source. The rule behind the calls is not given here.

Assays:
[1] = Stabilization of 5'-FAM/3'-TAMRA labeled hairpin DNA F10T (unknown origin) assessed as change in melting temperature at 1 uM by FRET assay (reference value: 59.1 degreeC)
[2] = Stabilization of c-myc promoter i-motif DNA Py33 (unknown origin) assessed as decrease in negative peak intensity at pH 5.5 measured at 260 nanometer by CD spectroscopy
Method in brief: (§1)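 Py33 at 1 µM in 1× BPES pH 5.5 (pH 6.8 random-coil reference), with or without ligand. Annealed at 95 °C for 5 min, cooled, kept at 4 °C overnight. CD spectra in a 4 mm cuvette over 230–350 nm, three scans averaged, buffer-corrected; peaks followed at 288 and 260 nm.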

[3] = Stabilization of c-myc promoter i-motif DNA Py33 (unknown origin) assessed as reduction in appearance of random coil confirmation at pH 5.5 by CD spectroscopy; method in brief: as §1
HCT-116 = assay: Antiproliferative activity against human HCT-116 cells after 48 hrs by MTT assay; format: functional, cell-based; details: HCT-116, 48 h
Method in brief: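 Cells seeded at 5.0×10^3 per well, pre-incubated 12 h at 37 °C, 5% CO2, then exposed to compounds for 48 h; DMSO-only control. MTT (2.5 mg/mL) added for 4 h, formazan dissolved in DMSO, absorbance at 570 nm. Each dose tested in triplicate; IC50 from percentage survival relative to negative control.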

Quadruplex DNA [4] = assay: Binding affinity to c-myc mutated promoter G-quadruplex/i-motif (unknown origin) expressed in human SiHa cells assessed as reduction in c-myc transcription by measuring decrease in ratio of renilla/firefly luciferase activity at 0.025 to 0.1 uM after 48 hrs by dual-luciferase reporter assay; format: cell-based; details: dose microM 0.025-0.1, time 48.0 hrs
Method in brief: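 SiHa cells transfected with 200 ng psiCHECK2 plasmid carrying wild-type, mutant or deleted c-myc promoter. Compounds added 8 h after transfection, then incubated 48 h at 37 °C. Cells washed with ice-cold PBS; Renilla/firefly activity ratio read by dual-luciferase assay.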

SiHa [5] = assay: Effect on stability of c-myc RNA in human SiHa cells at 2.5 uM in presence of actinomycin D by RT-PCR method; format: functional, cell-based
Method in brief: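 SiHa cells seeded at 2×10^5 per well, grown 24 h, then treated with 5 µg/mL actinomycin D plus 2.5 µM compound. Total RNA extracted at the indicated time points for RT-PCR.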

SiHa [6] = assay: Inhibition of colony formation in human SiHa cells at 0.5 to 2 uM incubated for 9 days by crystal violet staining; format: functional, cell-based; details: dose microM 0.5-2, time 9.0 day
Method in brief: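 SiHa cells seeded at 500/well, pre-cultured 24 h at 37 °C/5% CO₂, then treated 9 days with compound at several concentrations. Cells washed with PBS, fixed 10 min in ice-cold methanol, stained 30 min with 0.5% crystal violet, dried and photographed.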

SiHa [7] = assay: Inhibition of cell invasion in human SiHa cells at 0.5 uM by transwell assay relative to control; format: functional
Method in brief: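 Transwell assay: SiHa cells incubated 24 h with 0.5 µM compound. Cell […] through the transwell was compared with an untreated control.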

SiHa [8] = assay: Induction of cell cycle arrest in human SiHa cells assessed as accumulation of cells at G0/G1 phase at 0.30 uM after 24 hrs by propidium iodide staining based flow cytometry (reference value: 42.28%); format: functional; details: dose 0.3 µM
SiHa [9] = assay: Induction of cell cycle arrest in human SiHa cells assessed as accumulation of cells at G2/M phase at 0.30 uM after 24 hrs by propidium iodide staining based flow cytometry (reference value: 29.71%); format: functional; details: dose 0.3 µM
SiHa [10] = assay: Induction of apoptosis in human SiHa cells assessed as early apoptotic cells at 0.6 uM after 24 hrs by annexin V/FITC-propidium iodide staining-based flow cytometric method ( Rvb = 0.3%); format: functional
SiHa [11] = assay: Induction of apoptosis in human SiHa cells assessed as late apoptotic cells at 0.6 uM after 24 hrs by annexin V/FITC-propidium iodide staining-based flow cytometric method ( Rvb = 0.4%); format: functional
SiHa [12] = assay: Induction of apoptosis in human SiHa cells assessed as late apoptotic cells at 1.2 uM after 24 hrs by annexin V/FITC-propidium iodide staining-based flow cytometric method ( Rvb = 0.4%); format: functional
SiHa [13] = assay: Induction of apoptosis in human SiHa cells assessed as necrotic cells at 1.2 uM after 24 hrs by annexin V/FITC-propidium iodide staining-based flow cytometric method ( Rvb = 0.1%); format: functional
SiHa [14] = assay: Induction of apoptosis in human SiHa cells assessed as late apoptotic cells at 2.4 uM after 24 hrs by annexin V/FITC-propidium iodide staining-based flow cytometric method ( Rvb = 0.4%); format: functional
SiHa [15] = assay: Induction of apoptosis in human SiHa cells assessed as necrotic cells at 2.4 uM after 24 hrs by annexin V/FITC-propidium iodide staining-based flow cytometric method ( Rvb = 0.1%); format: functional
Raji = assay: Induction of apoptosis in human Raji cells at 0.6 to 2.4 uM after 24 hrs by propidium iodide staining based flow cytometry; format: functional, cell-based; details: dose microM 0.6-2.4, time 24.0 hrs
CA46 = assay: Antiproliferative activity against human CA46 cells after 48 hrs by MTT assay; format: functional, cell-based
SiHa [16] = assay: Antitumor activity against human SiHa cells xenografted in BALB/c nude mouse assessed as reduction in tumor volume at 15 mg/kg, ip administered once per 2 days for 18 days (reference value: 750 mm3); format: functional; details: time 18 day
Method in brief: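 SiHa tumor fragments from donor xenografts (grown to about 1,000 mm³) implanted in the underarm of female BALB/c nude mice; six per group. Dosed ip once every two days for 18 days, saline as negative control, cisplatin 0.2 mg/kg as positive control. Tumor volume = length × width²/2. Tumors weighed at sacrifice.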

[17] = Toxicity in BALB/c nude mouse xenografted with human SiHa cells assessed as effect on heart weight at 15 mg/kg, ip administered once per 2 days for 18 days; format: organism-based; details: in vivo, 432 h, time 18 day
Method in brief: (§2)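 SiHa tumour fragments passaged from donor mice implanted in the underarm of female BALB/c nude mice (six per group). Compound given at 15 mg/kg ip once every two days for 18 days, with saline and cisplatin 0.2 mg/kg control groups. Body weight recorded every two days; at day 18 mice were sacrificed and organs weighed.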

[18] = Toxicity in BALB/c nude mouse xenografted with human SiHa cells assessed as effect on liver weight at 15 mg/kg, ip administered once per 2 days for 18 days; format: organism-based; details: in vivo, 432 h, time 18 day; method in brief: as §2
[19] = Toxicity in BALB/c nude mouse xenografted with human SiHa cells assessed as effect on kidney weight at 15 mg/kg, ip administered once per 2 days for 18 days; format: organism-based; details: in vivo, 432 h, time 18 day; method in brief: as §2
Quadruplex DNA [20] = assay: Binding affinity to 5'-biotin labeled c-myc promoter G-quadruplex DNA Pu27 (unknown origin) by UV titration method; format: nucleic-acid assay

Cc1ccc2nc3ccc(C)cc3c(NCCCNCCNCCCNc3c4cc(C)ccc4nc4ccc(C)cc34)c2c1
ΔTm [1]: 4.5 °C
Activity [2]: Active
Activity [3]: Active
IC50 (HCT-116): 150 nM
Activity (Quadruplex DNA [4]): inactive
Activity (SiHa [5]): inactive
inhibition (SiHa [6]): Active
inhibition at 0.5 µM (SiHa [7]): 85%
Activity (SiHa [8]): 30.44%
Activity (SiHa [9]): 42.47%
Activity (SiHa [10]): 18.1%
Activity (SiHa [11]): 3.8%
Activity (SiHa [12]): 18.7%
Activity (SiHa [13]): 4.6%
Activity (SiHa [14]): 27.5%
Activity (SiHa [15]): 5.5%
Activity (Raji): Active
Activity (CA46): inactive
Activity (SiHa [16]): 450 mm3
Activity [17]: Non-Toxic
Activity [18]: Non-Toxic
Activity [19]: Non-Toxic
Activity (Quadruplex DNA [20]): Active
